Columns and labels:
[1] = molecular target: NAD(P)H dehydrogenase [quinone] 1 (Mus musculus) (UniProt Q64669); assay: Induction of quinone reductase 1 activity in mouse Hepa-1c1c7 cells at 50 uM by MTT assay relative to untreated control; format: cell-based
Outline: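 Hepa 1c1c7 murine hepatoma cells treated with compound at 50 μM. QR1 measured by NADPH-dependent, menadiol-mediated reduction of MTT to formazan. Protein measured by crystal violet staining of identical plates. Specific activity is nmol formazan per mg protein per min. Induction ratio is treated versus DMSO-treated control.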

[2] = molecular target: NAD(P)H dehydrogenase [quinone] 1 (Mus musculus) (UniProt Q64669); assay: Induction of quinone reductase 1 activity in mouse Hepa-1c1c7 cells assessed as cell survival at 50 uM by MTT assay relative to control; format: cell-based
[3] = molecular target: T1, Aromatase (Homo sapiens, UniProt P11511); assay: Inhibition of aromatase at 50 uM after 10 mins preincubation by plate reader relative to control
T1 sequence (P11511 whole entry): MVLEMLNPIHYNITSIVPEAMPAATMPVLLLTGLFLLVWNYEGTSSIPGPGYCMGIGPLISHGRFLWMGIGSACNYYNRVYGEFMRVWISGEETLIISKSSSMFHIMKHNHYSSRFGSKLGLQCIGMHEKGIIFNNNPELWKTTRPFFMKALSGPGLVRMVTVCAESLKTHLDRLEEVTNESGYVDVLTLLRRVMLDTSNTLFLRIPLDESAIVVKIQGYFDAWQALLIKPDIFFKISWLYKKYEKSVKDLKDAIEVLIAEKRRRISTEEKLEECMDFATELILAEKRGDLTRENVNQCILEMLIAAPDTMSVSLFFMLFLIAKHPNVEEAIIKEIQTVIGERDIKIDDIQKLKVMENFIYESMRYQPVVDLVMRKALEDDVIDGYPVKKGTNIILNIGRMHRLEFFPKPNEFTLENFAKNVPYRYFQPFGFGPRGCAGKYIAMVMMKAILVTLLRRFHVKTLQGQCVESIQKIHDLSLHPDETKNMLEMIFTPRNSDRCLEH
Outline: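 CYP19 enzyme. Compound pre-incubated 10 min with an NADPH-regenerating system (NADP+, glucose 6-phosphate, G6PDH, MgCl2, albumin) in 50 mM potassium phosphate pH 7.4. Enzyme and 0.4 μM dibenzylfluorescein substrate then added, 30 min at 37 °C. Quenched with 2 N NaOH and incubated a further 2 h at 37 °C. Fluorescence read at ex 485/em 530 nm. Compound tested at 50 μM.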

[4] = molecular target: T2, Nitric oxide synthase, inducible (Mus musculus) (UniProt P29477); assay: Inhibition of iNOS-mediated nitric oxide production in LPS-stimulated mouse RAW 264.7 cells at 50 uM pretreated 15 mins before LPS challenge measured after 20 hrs relative to control; format: cell-based
T2 sequence (whole entry): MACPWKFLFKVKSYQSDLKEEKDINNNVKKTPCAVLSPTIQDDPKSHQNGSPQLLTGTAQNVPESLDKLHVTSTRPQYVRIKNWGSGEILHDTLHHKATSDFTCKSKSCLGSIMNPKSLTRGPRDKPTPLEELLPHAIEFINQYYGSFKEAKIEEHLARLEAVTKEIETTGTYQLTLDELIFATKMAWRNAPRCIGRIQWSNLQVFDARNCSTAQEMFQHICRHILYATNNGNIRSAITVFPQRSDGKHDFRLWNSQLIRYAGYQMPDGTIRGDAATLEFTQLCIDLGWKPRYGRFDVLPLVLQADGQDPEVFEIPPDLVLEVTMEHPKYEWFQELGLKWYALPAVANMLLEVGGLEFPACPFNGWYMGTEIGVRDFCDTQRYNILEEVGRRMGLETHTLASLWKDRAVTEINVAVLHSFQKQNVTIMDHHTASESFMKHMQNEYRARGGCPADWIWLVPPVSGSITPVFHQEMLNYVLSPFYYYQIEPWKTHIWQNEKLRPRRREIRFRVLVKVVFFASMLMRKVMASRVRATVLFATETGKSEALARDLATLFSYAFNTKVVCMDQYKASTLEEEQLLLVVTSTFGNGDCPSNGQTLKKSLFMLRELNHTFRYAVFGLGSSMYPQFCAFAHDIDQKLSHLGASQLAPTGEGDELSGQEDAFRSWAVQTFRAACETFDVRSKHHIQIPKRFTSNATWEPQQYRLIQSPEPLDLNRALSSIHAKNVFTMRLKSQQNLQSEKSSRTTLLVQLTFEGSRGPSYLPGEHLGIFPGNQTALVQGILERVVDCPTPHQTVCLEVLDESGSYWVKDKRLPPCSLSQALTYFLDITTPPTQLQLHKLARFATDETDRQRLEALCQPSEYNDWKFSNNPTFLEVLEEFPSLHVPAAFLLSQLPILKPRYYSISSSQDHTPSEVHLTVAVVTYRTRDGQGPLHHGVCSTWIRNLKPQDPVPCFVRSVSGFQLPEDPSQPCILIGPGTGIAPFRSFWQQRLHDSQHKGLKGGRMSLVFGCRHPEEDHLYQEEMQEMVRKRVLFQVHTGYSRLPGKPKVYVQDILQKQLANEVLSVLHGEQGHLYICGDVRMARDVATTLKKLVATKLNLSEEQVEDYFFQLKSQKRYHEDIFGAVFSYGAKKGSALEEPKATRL
Outline: (§1)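 RAW 264.7 cells cultured 24 h at 37°C, then given serially diluted compounds for 15 min before LPS (1 μg/mL) for 20 h. Nitrite in the medium measured with Griess reagent at 540 nm against a sodium nitrite standard curve. Cytotoxicity checked by SRB under the same conditions.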

[5] = molecular target: T2, Nitric oxide synthase, inducible (Mus musculus); assay: Inhibition of iNOS-mediated nitric oxide production in LPS-stimulated mouse RAW 264.7 cells assessed as cell survival at 50 uM pretreated 15 mins before LPS challenge measured after 20 hrs relative to control; format: cell-based
Outline: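 RAW 264.7 cells were incubated at 37°C, 5% CO2 for 24 h. They were then exposed to compound for 15 min before LPS (1 μg/mL) was added for 20 h. Cytotoxicity was measured by SRB staining under the same conditions. Survival is expressed as % relative to vehicle-treated controls at 50 μM.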

[6] = molecular target: T3, Nitric oxide synthase, inducible (Mus musculus, UniProt P29477); assay: Inhibition of iNOS-mediated nitric oxide production in LPS-stimulated mouse RAW 264.7 cells pretreated 15 mins before LPS challenge measured after 20 hrs relative to control; format: cell-based; outline: as §1
T3 sequence (P29477 whole entry): T2 sequence (whole entry)

[7] = test system: HEK293; assay: Inhibition of TNF-alpha-induced NFkappaB activation in human HEK293 cells at 50 uM after 6 hrs by luciferase assay relative to control; format: cell-based
Outline: (§2)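 Cells incubated 6 h with TNFα plus test compound, then luciferase activity measured. Results expressed as percent of TNFα-treated control. Screening concentration 50 μM.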

[8] = test system: HEK293; assay: Inhibition of TNF-alpha-induced NFkappaB activation in human HEK293 cells assessed as cell survival at 50 uM after 6 hrs by luciferase assay relative to control; format: cell-based
[9] = test system: MCF7; assay: Antiproliferative activity against human MCF7 cells assessed as survival at 50 uM after 72 hrs by SRB assay relative to control; format: functional; conditions: MCF7, 72 h, read-out: Survival
Outline: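 MCF7 cells (1 × 10^4 per well) were plated onto compound and kept at 37°C, 5% CO2 for 72 h. Cells were fixed in 10% TCA for 30 min and stained with 0.4% SRB in 1% acetic acid for 30 min. Bound dye was dissolved in 10 mM Tris (pH 10.0) and read at 515 nm. Survival is given as % of DMSO-treated controls, screened at 50 μM.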

[10] = test system: MCF7; assay: Antiproliferative activity against human MCF7 cells after 72 hrs by SRB assay; format: functional, cell-based; conditions: MCF7, 72 h
Outline: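 MCF7 cells, 1 × 10^4 per well, plated directly onto compounds and incubated 72 h at 37°C, 5% CO2. Fixed with 10% TCA, stained with 0.4% SRB in 1% acetic acid. Bound dye dissolved in 10 mM Tris pH 10.0, absorbance read at 515 nm. Survival expressed relative to DMSO-treated controls.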

[11] = molecular target: NAD(P)H dehydrogenase [quinone] 1 (Mus musculus) (UniProt Q64669); assay: Induction of quinone reductase 1 in mouse Hepa 1c1c7 cells assessed as concentration of compound required to double enzyme activity by MTT assay; format: cell-based
Outline: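 Dose-response in Hepa 1c1c7 cells, run for substances with induction ratio >2 at 50 μM. QR1 activity measured as menadiol-mediated, NADPH-dependent MTT reduction to formazan, normalised to crystal violet protein content. CD is the concentration that doubles specific activity relative to DMSO control.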

[12] = Inhibition of TNF-alpha-induced NFkappaB activation in human HEK293 cells after 6 hrs by luciferase assay; format: cell-based; conditions: HEK293, 6 h; outline: as §2

Sequence of NAD(P)H dehydrogenase [quinone] 1 (Mus musculus) (Q64669 whole entry): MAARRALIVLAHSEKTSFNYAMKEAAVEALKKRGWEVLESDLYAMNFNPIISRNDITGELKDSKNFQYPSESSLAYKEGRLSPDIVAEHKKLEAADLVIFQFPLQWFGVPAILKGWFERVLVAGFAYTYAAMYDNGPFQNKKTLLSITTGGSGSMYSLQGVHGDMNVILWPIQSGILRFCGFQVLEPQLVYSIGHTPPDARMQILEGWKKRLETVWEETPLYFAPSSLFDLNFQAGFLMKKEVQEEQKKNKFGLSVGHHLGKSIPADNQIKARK

Compound	Ratio [1]	Survival [2]	inhibition at 50 µM [3]	inhibition [4]	Survival [5]	IC50 [6]	inhibition [7]	Survival [8]	viability at 50 µM [9]	IC50 [10]	CD [11]	IC50 [12]
COC(=O)[C@@H]1Cc2c([nH]c3ccccc23)CN1C(=O)NC1CCCCC1	1.1	71.5%	33%	53.8%	79%	41.1 µM	44.7%	111%	26.3%	35.8 µM	–	–
COC(=O)[C@H]1Cc2c([nH]c3ccccc23)CN1C(=O)NC(C)C	2.7	77%	32.6%	16.2%	89.4%	–	73.7%	143%	66.1%	–	8.6 µM	21.2 µM
COC(=O)[C@H]1Cc2c([nH]c3ccccc23)CN1S(=O)(=O)c1ccc(Br)cc1	2.1	83.7%	35.5%	3.8%	89.7%	–	43.7%	154%	30.6%	42.1 µM	29.7 µM	–
COC(=O)[C@H]1Cc2c([nH]c3ccccc23)CN1C(=O)NC12CC3CC(CC(C3)C1)C2	0.4	30.6%	39.9%	64.7%	63.2%	11.7 µM	36.5%	110%	9.9%	14.7 µM	–	–
O=C(O)[C@@H]1Cc2c([nH]c3ccccc23)CN1Cc1ccccc1	2.4	105%	28%	6.9%	119%	–	59.5%	49.1%	–	–	8.1 µM	21.4 µM
COC(=O)[C@H]1Cc2c([nH]c3ccccc23)CN1Cc1ccccc1	1.2	96.8%	38.4%	74.7%	81.2%	32.9 µM	54.4%	77.1%	–	–	–	44.2 µM
COC(=O)[C@H]1Cc2c([nH]c3ccccc23)CN1C(=O)NC1CCCCC1	1	71.8%	24.4%	55%	83.8%	41.6 µM	20.9%	101%	5.3%	18.4 µM	–	–
CCCCCNC(=O)N1Cc2[nH]c3ccccc3c2C[C@@H]1C(=O)OC	4.3	12.7%	11.1%	36.2%	90.5%	–	62.1%	140%	50.5%	–	0.2 µM	15.9 µM
CC[C@@]1(O)C(=O)OCc2c1cc1n(c2=O)Cc2cc3ccccc3nc2-1 [CAMPTOTHECIN]	–	–	–	–	–	–	–	–	–	0.056 µM	–	–
COC(=O)[C@@H]1Cc2c([nH]c3ccccc23)CN1Cc1ccccc1	1.6	100%	31.5%	68.2%	85.9%	32 µM	60.4%	28.8%	–	–	–	30.7 µM
COC(=O)[C@@H]1Cc2c([nH]c3ccccc23)CN1	1.1	125%	18.3%	12.5%	104%	–	58.3%	38.6%	–	–	–	38.9 µM

— ChEMBL document CHEMBL1914395, “Design, synthesis, and biological evaluation of callophycin A and analogues as potential chemopreventive and anticancer agents” (Bioorg Med Chem, 2011)
